{"data": "Published values pooled from the literature", "Tspo": "Translocator protein (Tspo, Rattus norvegicus, UniProt P16257)", "Melanocortin receptor 4": "Melanocortin receptor 4 (Mus musculus, UniProt P56450)", "GLP2R": "Glucagon-like peptide 2 receptor (GLP2R, Homo sapiens, UniProt O95838)", "note": "Lines come from different studies, so protocols differ. pEC50, pKd, pKi: −log10 of the molar value."}
{"SMILES": "CCOC(=O)[C@@]12C[C@@H]1[C@@H](n1ccc3c(NC4CC4)nc(C#Cc4ccccc4)nc31)[C@H](O)[C@@H]2O", "target": "Tspo", "assay": "ligand displacement, radioligand", "endpoint": "pKi", "result": "< 5.00"}
{"SMILES": "N=C(N)NCCC[C@H](NC(=O)[C@@H](N)CC(=O)O)C(=O)N[C@@H](Cc1ccccc1)C(=O)NCC(=O)O", "target": "Melanocortin receptor 4", "assay": "reporter gene, agonist", "endpoint": "pEC50", "result": "< 4.00"}
{"SMILES": "O=C(Nc1ccncc1)c1cn(Cc2ccc(Cl)c(Cl)c2)c(=O)c2cnn(C3CCNCC3)c12", "target": "Fascin (FSCN1, Homo sapiens, UniProt Q16658)", "assay": "binding, ITC", "endpoint": "pKd", "result": 7.35}
{"SMILES": "N=C(N)NCCC[C@H](NC(=O)[C@@H](N)CC(=O)O)C(=O)N[C@@H](Cc1ccccc1)C(=O)O", "target": "Melanocortin receptor 4", "assay": "reporter gene, agonist", "endpoint": "pEC50", "result": "< 4.00"}
{"SMILES": "CCOC(=O)[C@@]12C[C@@H]1[C@@H](n1ccc3c(NC)nc(I)nc31)[C@H](O)[C@@H]2O", "target": "Tspo", "assay": "ligand displacement, radioligand", "endpoint": "pKi", "result": "< 5.00"}
{"SMILES": "N=C(N)NCCC[C@H](NC(=O)[C@H](CC(=O)O)NC(=O)[C@H](Cc1c[nH]c2ccccc12)NC(=O)[C@@H](N)CCCNC(=N)N)C(=O)N[C@@H](Cc1ccccc1)C(=O)NCC(=O)O", "target": "Melanocortin receptor 4", "assay": "reporter gene, agonist", "endpoint": "pEC50", "result": "< 4.00"}
{"SMILES": "CNc1nc(C#Cc2ccc(Cl)s2)nc2c1ncn2[C@H]1[C@H](O)[C@H](O)[C@]2(C(=O)OCCc3ccccc3)C[C@H]12", "target": "Tspo", "assay": "ligand displacement, radioligand", "endpoint": "pKi", "result": "< 5.00"}
{"SMILES": "N=C(N)NCCC[C@H](NC(=O)[C@H](CC(=O)O)NC(=O)[C@H](Cc1c[nH]c2ccccc12)NC(=O)[C@H](CCCNC(=N)N)NC(=O)[C@H](Cc1ccccc1)NC(=O)[C@@H](N)Cc1c[nH]cn1)C(=O)N[C@@H](Cc1ccccc1)C(=O)NCC(=O)O", "target": "Melanocortin receptor 4", "assay": "reporter gene, agonist", "endpoint": "pEC50", "result": 5.08}
{"SMILES": "O=C(OC[C@H]1O[C@@H](OC(=O)c2cc(O)c(O)c(OC(=O)c3cc(O)c(O)c(O)c3)c2)[C@H](OC(=O)c2cc(O)c(O)c(OC(=O)c3cc(O)c(O)c(O)c3)c2)[C@@H](OC(=O)c2cc(O)c(O)c(OC(=O)c3cc(O)c(O)c(O)c3)c2)[C@@H]1OC(=O)c1cc(O)c(O)c(OC(=O)c2cc(O)c(O)c(O)c2)c1)c1cc(O)c(O)c(OC(=O)c2cc(O)c(O)c(O)c2)c1", "target": "Replicase polyprotein 1ab, main protease (rep, Severe acute respiratory syndrome coronavirus 2, UniProt P0DTD1)", "assay": "binding, SPR", "endpoint": "pKd", "result": 5.96}
{"SMILES": "Cc1cnc(-c2ccc(-c3ccc(NC(=O)Nc4c(F)cc(F)cc4F)cc3F)c3c2C(=O)NC3)[nH]1", "target": "High affinity nerve growth factor receptor (NTRK1, Homo sapiens, UniProt P04629)", "assay": "binding, competition with immobilised ligand", "endpoint": "pKd", "result": 9.00}
{"SMILES": "CC[C@H](C)[C@H](NC(=O)[C@H](CC(=O)O)NC(=O)[C@H](CO)NC(=O)[C@@H](NC(=O)[C@H](Cc1ccccc1)NC(=O)[C@@H](NC(=O)CNC(=O)[C@H](CC(=O)O)NC(=O)[C@H](C)NC(=O)[C@@H](N)Cc1c[nH]cn1)[C@@H](C)O)[C@@H](C)O)C(=O)N[C@@H](CC(N)=O)C(=O)N[C@@H](CCCCN)C(=O)N[C@H](C(=O)N[C@@H](CC(C)C)C(=O)N[C@@H](CC(=O)O)C(=O)N[C@@H](CC(=O)O)C(=O)N[C@@H](CCSC)C(=O)N[C@@H](C)C(=O)N[C@@H](C)C(=O)N[C@@H](CCCCN)C(=O)N[C@@H](CCC(=O)O)C(=O)N[C@@H](Cc1ccccc1)C(=O)N[C@@H](CC(C)C)C(=O)N[C@@H](CCCCN)C(=O)N[C@@H](Cc1c[nH]c2ccccc12)C(=O)N[C@@H](CC(C)C)C(=O)N[C@H](C(=O)N[C@@H](CC(N)=O)C(=O)N[C@H](C(=O)N[C@@H](CCCCN)C(=O)N[C@H](C(=O)N[C@H](C(=O)N[C@@H](CCC(N)=O)C(=O)O)[C@@H](C)O)C(C)C)[C@@H](C)O)[C@@H](C)CC)[C@@H](C)CC", "target": "GLP2R", "assay": "reporter gene, agonist, luciferase", "endpoint": "pEC50", "result": 7.48}
{"SMILES": "CNc1nc(C#Cc2ccc(Cl)s2)nc2c1ncn2[C@H]1[C@H](O)[C@H](O)[C@]2(C(=O)O)C[C@H]12", "target": "Tspo", "assay": "ligand displacement, radioligand", "endpoint": "pKi", "result": "< 5.00"}
{"SMILES": "CSCC[C@H](N)C(=O)NCC(=O)N[C@@H](Cc1c[nH]cn1)C(=O)N[C@@H](Cc1ccccc1)C(=O)N[C@@H](CCCNC(=N)N)C(=O)N[C@@H](Cc1c[nH]c2ccccc12)C(=O)O", "target": "Melanocortin receptor 4", "assay": "reporter gene, agonist", "endpoint": "pEC50", "result": 4.38}
{"SMILES": "O[C@@H]1[C@H](O)[C@@H]2C[C@@H]2[C@H]1n1cnc2c(NCCc3ccccc3)nc(C#Cc3ccccc3)nc21", "target": "Tspo", "assay": "ligand displacement, radioligand", "endpoint": "pKi", "result": "< 5.00"}
{"SMILES": "N#Cc1ccc(COc2cccc(C3CCN(Cc4nc5ccc(C(=O)O)cc5n4C[C@@H]4CCO4)CC3)n2)c(F)c1", "target": "GLP2R", "assay": "cAMP, agonist", "endpoint": "pEC50", "result": "< 4.70"}
